Test system: MS2 coat protein
Assay: apparent Kd, MS2 coat protein; higher = weaker binding; RNA-MaP array; FMN 200 µM where present
Summary of the method: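 Green signal was scaled to red-channel RNA signal and control-cluster median Fmax, and the apparent Kd was taken as the median of filtered per-cluster binding-curve fits. The binding series used SNAP-549-labelled MS2 coat protein from 0.7 or 1.5 nM, doubling to 3 µM, on designs transcribed by stalled E. coli RNA polymerase on Illumina sequencing-chip clusters. Each series ran without and then with constant ligand in 100 mM Tris-HCl pH 7.5, 80 mM KCl, 4 mM MgCl2, BSA, DTT, yeast tRNA and Tween-20.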

[1] = designed as: OFF switch for flavin mononucleotide, no ligand
[2] = ligand present: flavin mononucleotide, designed as: OFF switch for flavin mononucleotide
[3] = designed as: ON switch for flavin mononucleotide, no ligand
[4] = ligand present: flavin mononucleotide, designed as: ON switch for flavin mononucleotide

Sequence | apparent Kd [1] [µM] | apparent Kd [2] [µM] | apparent Kd [3] [µM] | apparent Kd [4] [µM]
ACAGUUGGUAGGCCCUCGGAACAUGAGGAUCACCCAUGUAAGGAGGAUAUGCCCGGUACCCGCUGGCAGAAGGCCUUAUAAGAA | 0.0088 | 0.0449 | – | –
UAAUAAUAGUGAGGAUAUAGUUAUUAUAAUAUACUAGAAGGUACACAUGAGGAUCACCCAUGUUUUAUAAUUUGUAAUUUAAAU | 0.0232 | 0.0205 | – | –
GUCAGCUCGUGAGGAUAUACAUGUGCUGGAGACAGCACUAAUUAAAUCACAUGAGGAUCACCCAUGUAGAAGGCACGAGCUGAU | 0.0166 | 0.0264 | – | –
AGAACGUCAGGAUAUCGAACAACAAGUAAAUAGAGAAGAAGCGAGAAGGGACAUGAGGAUCACCCAUGUAAGAA | 0.0576 | 0.0453 | – | –
GGAUCGAUGUAGAAGGCUGUCCUAAAAUAGGACAGAGGAUAUACAUGAGGAUCACCCAUGUACUCCUUUAAAACGAUCCAAAUA | 0.00544 | 0.00759 | – | –
ACAGCCGUCUAGAAGGGCGUAACUAAUUCCUACGUAGGAUAUGGACGGACAUGAGGAUCACCCAUGUUUGCAUUCCUCGUGGUA | 0.00774 | 0.00846 | – | –
CGAUAUAUGAAGGGCUAAUGCCCACAUGAGGAUCACCCAUGUAGAAGGCGAUCCGCAACGCGGAUCGAGGAUAUAUAGUAUACA | 0.00902 | 0.00966 | – | –
ACUGACAUGAGGAUCACCCAUGUCUUGAAUAGGUCAAAUUCACAGGAUAUGCACGCGGACAGAGUGCAGAAGGGUGAUGCAAUG | – | – | 0.044 | 0.0118
UGUCGGAGUAGAGGAUAUUACAUGAGGAUCACCCAUGUAUGAACCAAUAGCUGGAAACAGCAAUGUAAGAAGGCUGCUCCGACA | 0.00891 | 0.11 | – | –
GCAGCACUUUAUUACAUGAGGAUCACCCAUGUCGAUUGUUAUGAGGAUAUGCAUCGGAUGAAGAUGCAGAAGGCAUUGUGCUGC | – | – | 0.00724 | 0.00604
AAUAACCAAGGAUAUACAUGAGGAUCACCCAUGUGGCGUCUGCGAGCUACAUCCCUUAGUAGAAGGUGGACCAG | 0.0234 | 0.027 | – | –
AAAUCCUACGAAGGAUAUACAAACAUGAGGAUCACCCAUGUGUCUUUCGUGUAACUGGAAUUCGGGUAGAAGGUCGUAGACAUA | 0.017 | 0.0226 | – | –
UCGGCGCGAGGAUAUGCGGUUCCUUCUUCGGGCCGGAGCGUACAUGAGGAUCACCCAUGUAGAAGGCGCGCCGC | 0.0136 | 0.0153 | – | –
CACGCGAAAAGGAGUACAUGAGGAUCACCCAUGUAGGGUGGGAGAAGGCCGGUCGAGAGGUUUAUGGAGGAUAUUUAGGUGUUG | – | – | 0.0788 | 0.0525
AGUGUCAUCGAGAAGGCCUCAACAUGAGGAUCACCCAUGUUGCAAAAUGGGAGGAUAUCGAAAAUACAGCUACGUUUCGUAGCA | – | – | 0.0219 | 0.0053
AACCACGUUAGAUUAAGCGUGACAUGAGGAUCACCCAUGUGUCAGGAUAUACAUGGGCGGGCCCAGUAGAAGGGACUUAAUAGC | – | – | 0.146 | 0.091
GGAAAGGACAGAGGAUAUACGUGCUAGAGAUACUAGCAAAAUUUCCUCACAUGAGGAUCACCCAUGUAGAAGGCUGUCCUAUCG | 0.0162 | 0.394 | – | –
UAAAUAAUGUAAGGAUAUACAUGAGGAAUUCUCGUAGAAGGUACAUGACAUGAGGAUCACCCAUGUAUCGCUCAGUAGAGCGUA | – | – | 0.152 | 0.311
CCUCGACAUGAGGAUCACCCAUGUCAGGAUAUUGUGUUUUGGGUUUUUUACCUUUUGGCAAGAAGGGAUGUGUG | 0.0155 | 0.0191 | – | –
CCGGCUGCUGUGAGGAUAUGCCUGUGGGUGCGCGGGCAGAAGGCACAUGAGGAUCACCCAUGUCCUGCGGUCCC | 0.0257 | 0.0506 | – | –
UCGGCGCGAGGAUAUGCGGUUCCUCCCUAGGGCCGGAGCGUACAUGAGGAUCACCCAUGUAGAAGGCGCGCCGC | 0.0123 | 0.015 | – | –
ACAGAGGCUGACAUGAGGAUCACCCAUGUUAGAUUGUUAUGUCAGGAUAUUAUCUGGCAACCAGAUGAGAAGGGACCCUCUGUU | – | – | 0.0215 | 0.00768
AAUUUACAGCUAGGAUAUACAUGAGGAUCACCCAUGUAAUCAUAGGAUGUUAUCAUUGUAUGAGUGUAGAAGGAGCAAAUAAGA | 0.00673 | 0.00674 | – | –
GACUUGUAUGAGAAGGGACAUGGACUAGAUGUGACAUGAGGAUCACCCAUGUCAGGAUAUCAAGCGACCCGUAGCCGAUAGGCG | 0.0105 | 0.046 | – | –
UAUAUGUCAGGAUAUUAGUUGUGGACGAAUAAGACUUCUGCUGAGAAGGGACAUGAGGAUCACCCAUGUUCCUC | 0.0158 | 0.0194 | – | –
CGAUAGUGUAGUUAUCCGUAGCGAACAUGAGGAUCACCCAUGUAGGAUAUGUUACUAAACUAGUAACAGAAGGGCGUGAGUCUU | 0.0302 | 0.0306 | – | –
GCCAGGCGAGGAUAUGCGAGGUAGCCUUUGUCCGGAUACUGACAUGAGGAUCACCCAUGUAGAAGGUGCCUAGG | 0.0702 | 0.258 | – | –
CUUUUGUGAGGAUAUCAGUAGUAAAAAAAUAAAAUUACUAUUGAGAAGGCACAUGAGGAUCACCCAUGUUCCUC | 0.0345 | 0.168 | – | –

Sequence | apparent Kd [1] [µM] | apparent Kd [2] [µM] | apparent Kd [3] [µM] | apparent Kd [4] [µM]
UAUAUAUAGUAAGGAUAUGUAUAUGUUUUAUAAACAGAAGGUACUGACAUGAGGAUCACCCAUGUUUUAGUGUGGGCAUGUAGA | 0.0584 | 0.092 | – | –
CGCUACACCCAGAAGGACAUGAGGAUCACCCAUGUAGGAUAUGGGAGACACAGUCCCGUGUAGAGAAACUACGCUAGUGUAGCG | – | – | 0.344 | 0.112
GAGCUGUGAGGAUAUACAUGAGGAUCACCCAUGUUAAGGAAGUGGUGUAUAUUUUAGUGUAGAAGGCACUUAUU | 0.121 | 0.439 | – | –
CGUAUGUCAGGAUAUGCGUAUGCCAGUCAGGGCGAGUGGCAGCAGAAGGGACAUGAGGAUCACCCAUGUUCGGG | 0.0608 | 0.0513 | – | –
ACAUGAGGAUCACCCAUGUAUUUGUAGGAUAUACACAAUUCUUUAUUACUCUAAUUAAUAUGUUUGUAGAAGGACACUGCAUGA | 0.00971 | 0.00952 | – | –
AAAAAACAUGAGGAUCACCCAUGUGAGGAUAUGACGUAAAUAAAGAAAGAAGAAAUCGUCAGAAGGCACACCUA | 0.0527 | 0.0793 | – | –
GACUUGGCUACAUGAGGAUCACCCAUGUUUGACUGGAUCGAUUAGGAUAUAGUGAUUUGCAACAAUUAGAAGGGAUGUUUACGG | – | – | 0.023 | 0.0288
UCAUUUAAUACAGGAUAUGUUAUUAUACAGUUGUUUGGUUAUUACAUUAUAACAGAAGGGUAGAACAUGAGGAUCACCCAUGUA | – | – | 0.179 | 0.0794
CUAGAUAUGUAAGGAUAUAUAGUGGAAUACACUAUAGAAGGUAUGUGAGAACAUGAGGAUCACCCAUGUCAUUGGAUAUCUAGA | – | – | 0.0337 | 0.0376
ACAUGAGGAUCACCCAUGUGAAAAGAAUGGCUGACACAGAGAUAGGAUAUAUGUGCAUAUCUAACGUAGAAGGGUCAUGACUGG | 0.0333 | 0.0364 | – | –
GAGUGCUGAGGAUAUACAUGAGGAUCACCCAUGUGCUUCAACUAGGAGACUAGUAUUGGUAGAAGGCAGUACUC | 0.0165 | 0.104 | – | –
AUAAUGUAAGGAUAUCAGUCGACUAGCCUCGGCUAGUCGACUGAGAAGGUACAUGAGGAUCACCCAUGUGUUCC | 0.14 | 0.766 | – | –
GACUUCUCUGAGGAUAUUGCAUCAUACGAUAAAUAAGAAGGCAGAACAUGAGGAUCACCCAUGUGGGCUCCAAG | 0.0547 | 0.256 | – | –
UGUUGUAUUACAGGAUAUCUAUUAGUUUGAUUUAGAGAAGGGUAUUCACAUGAGGAUCACCCAUGUAUAUACGAGGAAGUUGUG | – | – | 0.0578 | 0.0579
GGGACUCUAGAAGAGCUGUCGACAUAGGAUAUGAUGUGCGACAUGAGGAUCACCCAUGUAACGAAUUAGAAGGGUGUAGGCAUG | – | – | 0.228 | 0.114
AGAUGACAAUGUCAUCUUCGACGGACAUGAGGAUCACCCAUGUAGGAUAUGCUACUCAAAGAGUAGCAGAAGGACAUGUGUCUU | 0.0222 | 0.0748 | – | –
CACGUCCACACAGGAUAUGCUGGACUUUGUCCAGCAGAAGGGUGACAUGAGGAUCACCCAUGUAAAAGGACGUGUAUAUUUAAU | – | – | 0.819 | 0.0621
UUAUAUAGAGUGAGGAUAUGCUGGUCCUUGGAUCAGCAGAAGGCACAUGAGGAUCACCCAUGUAAUAUAUUAUU | 0.022 | 0.0382 | – | –
ACAAAUUCUGACAUGAGGAUCACCCAUGUUAGAUUGUUAUGUCAGGAUAUUAUCUGGCAACCAGAUGAGAAGGGACGAUUUGUG | – | – | 0.0106 | 0.00715
CUAAAGCGAGGAUAUACAAUAAAAGGGAAUAAGGGAAAAAAACAUGAGGAUCACCCAUGUAGAAGGCGCCGAAA | 0.0322 | 0.0306 | – | –
UUACUACAUGAGGAUCACCCAUGUCAGGAUAUUGUUUAUACCUUGGAAUACGUGUCAACAAGAAGGGACUAUAU | 0.0229 | 0.0234 | – | –
UGUCGGAGCAGAGGAUAUUACAUGAGGAUCACCCAUGUAUGAACCAAUAGCUGGAAACAGCAAUGUAAGAAGGCUCCUCCGACA | 0.00618 | 0.0205 | – | –
CUUUCGUGAGGAUAUCAGUAGUAAAAAAAUAAAAUUACUACUGAGAAGGCACAUGAGGAUCACCCAUGUUCCUC | 0.0218 | 0.143 | – | –
GGAGCCGGCACCGAGGAUAUUCAUAUUAAAACAUGAGGAUCACCCAUGUACCGCAGAAGCGGUUGGGAGAAGGCGGAUCGGCUCG | – | – | 0.691 | 0.0421
AGGUACAUCGGAGGAUAUCAUGUAAAUACAUGAGGAUCACCCAUGUCGAUGGAGACAUCGGAGAUUGAGAAGGCCGAUGUACCG | – | – | 0.152 | 0.00862
UUAAUUAAUUAAUUAUACAUGAGGAUCACCCAUGUAAGUGAUCAGGAUAUCAGCUCGAAUAGAGCUGAGAAGGGAUCCAUGUAA | – | – | 0.117 | 0.083
CAGGUAGACUGAGGAUAUACAUGACUUAGUCUAUCUAGGUCAUUAACCACAUGAGGAUCACCCAUGUAGAAGGCAGUCUGCCUG | 0.0163 | 0.0196 | – | –

From the EternaBench riboswitch data
